Source: PubChem BioAssay
Sampled rows, rich in hits. Any-hit rate of the full collection: about 3.8%.
KCNQ1 pot – potentiators or activators of KCNQ1 channel, primary screen, cell-based, thallium flux, high-throughput; CHO-K1 KCNQ1, thallium flux FluxOR fluorescence; hits give high values; hit rate 0.35% among 310,000; B-score at 10 µM;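 active means fluorescence ratio B-score, a plate-corrected score, at least three library SD, with initial intensity B-score within 5 SD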
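assay system = CHO-K1 cells stably expressing KCNQ1 | medium = assay buffer, equal DMSO in all wells | timing = 37 °C overnight plating, 90-min dark dye load, 20-min compound pretreatment | measured by = kinetic FluxOR thallium fluorescence, 10-s 1-Hz baseline, 110-s post-stimulus read | measure = fluorescence change relative to baseline, converted to B score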
hERG rescue – hERG rescue from dofetilide block, primary screen, cell-based, CHO-hERG, FluxOR thallium flux, dofetilide IC70 | hit rate 0.51% among 310,000 | Voltage-gated inwardly rectifying potassium channel KCNH2 (Homo sapiens), Q12809 | activation (rescue from dofetilide block), less the hit threshold, % at 10 µM | AID 1511, 2009 | dofetilide IC70 present;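 active means activation above the mean of controls blocked by dofetilide plus 5 SD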;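 further: thallium influx through hERG after potassium depolarization seen as dye fluorescence rise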
KCNK3 inh – human KCNK3 channel inhibitors, primary screen, CHO cells, FluxOR thallium flux, B-score; B-score at 10 µM; AID 602410, 2012; Potassium channel subfamily K member 3 (Homo sapiens), O14649; FluxOR fluorescence; hits give low values; hit rate 0.84% among 340,000;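 active means B-score under library mean minus 4 SD, starting fluorescence ratio at most library mean plus 5 SD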;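 further: more negative B-score means stronger inhibition of thallium flux through KCNK3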
Target sequence (O14649 whole entry, looked up): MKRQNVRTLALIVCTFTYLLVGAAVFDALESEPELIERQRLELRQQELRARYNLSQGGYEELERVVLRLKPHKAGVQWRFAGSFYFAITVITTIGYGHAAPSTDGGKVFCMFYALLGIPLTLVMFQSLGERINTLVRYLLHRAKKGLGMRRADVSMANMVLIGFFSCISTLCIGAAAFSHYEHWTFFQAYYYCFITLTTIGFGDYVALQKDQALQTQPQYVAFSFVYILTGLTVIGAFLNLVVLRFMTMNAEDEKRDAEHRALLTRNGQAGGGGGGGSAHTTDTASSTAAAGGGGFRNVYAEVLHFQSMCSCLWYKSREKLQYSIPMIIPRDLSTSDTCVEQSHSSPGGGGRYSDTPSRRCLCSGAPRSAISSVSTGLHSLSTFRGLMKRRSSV
Kir21 inh – inhibitors of mouse Kir2.1 inward-rectifier potassium channel; HEK293-Kir2.1, FluxOR thallium flux fluorescence; hits give low values; hit rate 0.85% among 310,000; B-score at 10 µM; AID 1672, 2009;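 active means fluorescence ratio B-score at or below minus 3 SD of library scores, with starting-brightness B-score within 2 SD, cut at about -4.2 in these data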;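 further: channel flux triggered by added potassium and thallium sulfate stimulus; B-score of peak minus minimum fluorescence over baseline after thallium stimulus; more negative B-score means stronger Kir2.1 block with less thallium influx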
KCNK9 block – KCNK9 potassium channel inhibitors, primary screen, HEK293 cells, thallium flux; Potassium channel subfamily K member 9 (Homo sapiens), Q9NPC2; FluxOR thallium flux fluorescence; hits give low values; B-score at 10 µM; hit rate 1.2% among 310,000; AID 488922, 2010;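 active means ratio B-score over 3 SD below the library mean, with starting fluorescence within 5 SD of its mean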;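 further: negative B-score means less thallium flux so channel inhibition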
KCNQ1 block – inhibitors of human KCNQ1 channel, primary screen, cell-based, thallium flux, high-throughput; Potassium voltage-gated channel subfamily KQT member 1 (Homo sapiens), P51787; CHO-K1 KCNQ1, FluxOR thallium flux fluorescence; hits give high values; B-score at 10 µM; hit rate 1.3% among 310,000; AID 2642, 2010;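 active means compounds whose thallium flux B-score, printed positive for inhibition, exceeds three library SD while starting fluorescence stays within three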;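 further: channel opened by potassium depolarization with thallium stimulus after 20 min compound exposure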
KCNK9 block conf – KCNK9 potassium channel inhibitors, confirmation, HEK293 cells, thallium flux, duplicate; FluxOR thallium flux fluorescence; shares compounds with KCNK9 block; AID 492992, 2010; hit rate 43% among 4,900; inhibition, % at 10 µM;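 active means thallium signal inhibited by more than 5 SD of the compound-free buffer control wells, on both duplicate plates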;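 further: 0% = assay buffer control wells without compound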
Kir2-1 spec – mouse Kir2.1 channel inhibition, confirmation, selectivity assay for KCNK9 modulator project, cell-based, HEK293, thallium flux; shares compounds with KCNK9 block; Kir2.1 cells, FluxOR thallium flux fluorescence; inhibition, % at 10 µM; hit rate 4% among 4,900; AID 492993, 2010;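 active means thallium signal drop more than 5 SD beyond the mean of the no-compound control wells, seen in both duplicate plates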;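 further: signal is fluorescence rise after thallium addition divided by baseline fluorescence; plate controls were assay buffer only for no effect and full block by chlorpromazine control for full effect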
KCNK9 uninduced – thallium flux in non-induced HEK293 cells, confirmation, counter-screen for KCNK9 inhibitor project, cell-based, second counter screen, non-induced KCNK9-HEK293. FluxOR thallium flux. hit rate 40% among 4,900. shares compounds with KCNK9 block. AID 492997, 2010. inhibition, % at 10 µM;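 active means thallium signal drop beyond 5 SD of the untreated control mean, on both duplicate plates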;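 further: plate controls were buffer only IC0 wells for no effect and SID17386958 at its maximal inhibitory level for full effect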
KCNK3 inh conf – retest of human KCNK3 channel inhibitors, confirmation, CHO cells, FluxOR thallium flux, triplicate; shares compounds with KCNK3 inh; hit rate 99% among 2,400; FluxOR fluorescence; 0% buffer, 100% carvedilol maximal block; ratio percent of control, % at 10 µM;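 active means ratio percent of control, averaged over triplicates, above buffer control mean plus 5 SD, cut at about 64% in these data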;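 further: ratio is the fluorescence rise from min to max over baseline after thallium stimulus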
KCNK3 noninduced – thallium flux inhibition in non-induced cells, primary screen, counter-screen for KCNK3 inhibitor project, cell-based, non-induced KCNK3 line, FluxOR thallium, triplicate | shares compounds with KCNK3 inh | AID 651747, 2012 | hit rate 40% among 2,400 | non-induced KCNK3 parental cells; hits give low values | thallium flux ratio (lower = more inhibition) at 10 µM;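 active means thallium flux ratio, averaged over three wells, more than 5 SD below the buffer control mean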;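 further: host cells are CHO cells without KCNK3 induction; ratio is peak minus trough fluorescence over baseline then normalized to buffer controls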
* = called active by the depositor.

What do the screens show for `CCN(CC)S(=O)(=O)c1ccc(C(=O)NCc2nnc(SCC(=O)OC)n2C)cc1`?
KCNK3 inh: inactive

How did Cc1ccc(NC(=S)N(CCN2CCCCC2)Cc2ccco2)cc1Cl do in these assays?
KCNQ1 pot: inactive; hERG rescue: -10; KCNK3 inh: -10*; Kir21 inh: 1.1; KCNK9 block: -8.2*; KCNQ1 block: inactive; KCNK9 block conf: inactive; Kir2-1 spec: inactive; KCNK9 uninduced: 26%*; KCNK3 inh conf: 108*; KCNK3 noninduced: inactive

How did CCC(CC)COC(=O)C(C#N)c1nc2ccccc2nc1N1CCOCC1 (configuration not stated) do in these assays?
KCNQ1 pot: inactive; hERG rescue: -19; KCNK3 inh: -12*; Kir21 inh: -0.11; KCNK9 block: -16*; KCNQ1 block: inactive; KCNK9 block conf: 66%*; Kir2-1 spec: inactive; KCNK9 uninduced: 49%*; KCNK3 inh conf: 104*; KCNK3 noninduced: 0.13*

What do the screens show for `CCOC(=O)c1ccccc1NC(=S)N1CCC(C)CC1`?
KCNQ1 pot: inactive; hERG rescue: -6; KCNK3 inh: inactive; Kir21 inh: -0.38; KCNK9 block: inactive; KCNQ1 block: inactive

Results for COc1ccc(NC(=O)Cn2nnc(C(=O)NCCc3ccc(OC)c(OC)c3)c2N)c(OC)c1 ?
KCNQ1 pot: inactive; hERG rescue: -6; KCNK3 inh: inactive; Kir21 inh: 0.2; KCNK9 block: inactive; KCNQ1 block: inactive

What do the screens show for `CC1(C)Cc2cccc(Oc3cc(NN4CCCCC4)c([N+](=O)[O-])cc3[N+](=O)[O-])c2O1`?
KCNQ1 pot: inactive; hERG rescue: -7; KCNK3 inh: -12*; Kir21 inh: -0.81; KCNK9 block: -14*; KCNQ1 block: 6*; KCNK9 block conf: 56%*; Kir2-1 spec: inactive; KCNK9 uninduced: 40%*; KCNK3 inh conf: 88*; KCNK3 noninduced: inactive

What do the screens show for `CCOc1cc(/C=N/Nc2cccc(C(=O)O)c2)ccc1OC(=O)c1ccccc1`?
KCNQ1 pot: inactive; hERG rescue: -4; KCNK3 inh: inactive; Kir21 inh: 0.42; KCNK9 block: inactive; KCNQ1 block: inactive; KCNK9 block conf: inactive; Kir2-1 spec: inactive; KCNK9 uninduced: inactive

What do the screens show for `Clc1ccc(CSc2snnc2-c2ccccc2)cc1`?
KCNQ1 pot: inactive; hERG rescue: -3; KCNK3 inh: -12*; Kir21 inh: -0.49; KCNK9 block: -8.6*; KCNQ1 block: inactive; KCNK9 block conf: 30%*; Kir2-1 spec: inactive; KCNK9 uninduced: 45%*; KCNK3 inh conf: 96*; KCNK3 noninduced: inactive

What do the screens show for `CCN1c2ccccc2-c2nc3ccccc3n2C1c1ccco1` (configuration not stated)?
KCNQ1 pot: inactive; hERG rescue: -17; KCNK3 inh: -9.2*; Kir21 inh: -6.4*; KCNK9 block: -9.1*; KCNQ1 block: inactive; KCNK9 block conf: 40%*; Kir2-1 spec: 28%*; KCNK9 uninduced: 44%*; KCNK3 inh conf: 128*; KCNK3 noninduced: 0.14*

Results for COc1ccccc1OCc1nc(C#N)c(N2CC(C)CC(C)C2)o1 (configuration not stated) ?
KCNQ1 pot: inactive; hERG rescue: -6; KCNK3 inh: inactive; Kir21 inh: -0.52; KCNK9 block: inactive; KCNQ1 block: inactive; KCNK9 block conf: inactive; Kir2-1 spec: inactive; KCNK9 uninduced: inactive

Results for Cn1cccc1/C=C1/SC(=S)N(CC(=O)O)C1=O ?
KCNQ1 pot: inactive; hERG rescue: -11; KCNK3 inh: inactive; Kir21 inh: -0.67; KCNK9 block: inactive; KCNQ1 block: inactive

How did CN(C)S(=O)(=O)c1cccc2nsnc12 do in these assays?
KCNQ1 pot: inactive; hERG rescue: -1; KCNK3 inh: inactive; Kir21 inh: 0.21; KCNK9 block: inactive; KCNQ1 block: inactive

What do the screens show for `CC(C)(C)Nc1nc(Nc2ccc([N+](=O)[O-])cc2)nc(NC(C)(C)C)n1`?
KCNQ1 pot: inactive; hERG rescue: -11; KCNK3 inh: -11*; Kir21 inh: -0.55; KCNK9 block: -13*; KCNQ1 block: 8*; KCNK9 block conf: 46%*; Kir2-1 spec: inactive; KCNK9 uninduced: 34%*; KCNK3 inh conf: 128*; KCNK3 noninduced: 0.13*

Results for CCOC(=O)NC(N(O)c1cccc(Cl)c1)C(Cl)(Cl)Cl (configuration not stated) ?
KCNQ1 pot: inactive; hERG rescue: -7; KCNK3 inh: -12*; Kir21 inh: -3.9; KCNK9 block: -13*; KCNQ1 block: inactive; KCNK9 block conf: 54%*; Kir2-1 spec: inactive; KCNK9 uninduced: 28%*; KCNK3 inh conf: 112*; KCNK3 noninduced: inactive

How did c1ccc(CN2c3ccccc3-c3nc4ccccc4n3C2c2ccccn2)cc1 (configuration not stated) do in these assays?
KCNQ1 pot: inactive; hERG rescue: -30; KCNK3 inh: -10*; Kir21 inh: -0.37; KCNK9 block: -14*; KCNQ1 block: inactive; KCNK9 block conf: 66%*; Kir2-1 spec: inactive; KCNK9 uninduced: 40%*; KCNK3 inh conf: 123*; KCNK3 noninduced: inactive
